# CHT PAM: human CHT allosteric activation. Q9GZV3. CHT-expressing cells, membrane potential dye, choline EC20; active compounds read high; LV-AA mutant CHT in HEK293 cells. B-score at 10 µM. actives 0.49% (n = 310,000). AID 488977;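 active means initial fluorescence not abnormally high and integrated response B-score, plate-corrected, over 3 SD above library mean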
# T cruzi inh: blocks replication of Trypanosoma cruzi | actives 1.4% (n = 300,000) | AID 1885 | inhibition, % (concentration not given with the values) | T. cruzi beta-gal in NIH3T3, luminescence, 90 h;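 active means mean inhibition across valid replicates above about 55%, limit read from the data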;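 further: signal also drops with host cell toxicity which is not excluded here; 0% = plate median of DMSO wells and 100% = zero luminescence signal; higher percent means less beta-gal luminescence so fewer parasites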
#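 compound dosing = single 50 nL compound addition per well in DMSO | material = NIH/3T3 host cells with β-galactosidase reporter T. cruzi | input = 5,000 host fibroblasts per well | timing = ≥90 h infection period, 3 h prior cell attachment | read-out basis = percent inhibition of parasite-derived β-gal signal | detection = GalScreen β-gal luminescence, detergent lysis, 60 min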
# CHT block: human CHT choline transport inhibition; CHT-expressing cells, membrane potential dye, choline response; active compounds read low; B-score at 10 µM; actives 0.86% (n = 310,000); AID 488975;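 active means B-score over 3 SD under the library average, and starting fluorescence ratio not unusually high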;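 further: choline stimulus applied at its EC90 after an EC20 pre-addition; B-score computed on integrated fluorescence ratio after choline addition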
# PolyA inh: inhibitors of polyadenylation in S. cerevisiae. S. cerevisiae SKY197-pL101 polyadenylation reporter, beta-gal luminescence; efflux-impaired pdr1/pdr3 knockout yeast; score 100 = 6 SD above DMSO. activity score, % at 12 µM. actives 0.02% (n = 300,000);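 active means lowest replicate activity score at least 50, where 100 means six control SD above control mean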;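 further: yeast exposed to compound for 9 h at 30 °C; higher score means more reporter readthrough which indicates perturbed polyadenylation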
# CHT inh conf: human CHT inhibition, confirmatory screen | shares compounds with CHT block | CHT-expressing cells, choline membrane potential dye; LV-to-AA substituted CHT, HEK293 cells | CHT activity remaining % of control (active compounds read low), % at 10 µM | actives 70% (n = 2,400) | AID 493221;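 active means choline transporter activity left, mean of duplicates at 10 µM, below buffer-only control mean minus 3 SD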;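 further: depolarization triggered by choline at its EC90 following an EC20 pre-addition; 0% = hemicholinium-3 full block and 100% = buffer-only control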
# HEK293 CHT ctr: activity in parental HEK293 cells lacking CHT; shares compounds with CHT block; membrane potential dye, choline response; active = decrease or increase beyond buffer ±3SD; membrane potential ratio readout (active if shifted either direction beyond buffer ±3SD; no single direction) at 10 µM; actives 4% (n = 2,400);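 further: parental cells lack the transporter so any hit is non-specific; ratio is peak minus trough fluorescence over baseline after EC90 choline challenge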
# Numbers without * were called inactive; i = inactive; · = no result shown. This is a sample that favours compounds with a hit; in the whole collection about 2.6% have one here.
SMILES,CHT PAM,T cruzi inh,CHT block,PolyA inh,CHT inh conf,HEK293 CHT ctr
Cc1ccc(C)c(NC(=O)N2CCc3ccccc3C2)c1,i,-1.1,i,4.7,·,·
CN(Cc1cccs1)c1ncnc2sccc12,i,-25.9,-7.42*,-21.3,50.2%*,i
CCOc1ccc(N(CC(=O)NCCc2ccc(C)cc2)S(=O)(=O)c2c(C)noc2C)cc1,i,17.6,i,9.7,·,·
O=[N+]([O-])c1ccc(N2CCc3ccccc3C2)cc1,i,-2.8,i,-23.1,·,·
COc1ccc(/C=C/C(=O)Oc2cc(O)cc(O)c2)cc1,i,-12.1,-6.6*,3.4,i,i
O=C(NCC(c1cccnc1)N1CCN(c2ccccc2F)CC1)c1cccc(Cl)c1 (stereo not given),i,53.2,-6.86*,-17.2,i,i
COc1ccc(C(c2nnnn2C(C)C)N2CCN(C(=O)c3ccco3)CC2)cc1 (stereo not given),i,0.1,i,-17.3,·,·
CCc1ccc(N(C(=O)c2csnn2)C(C(=O)NC(C)(C)CC)c2cccnc2)cc1 (stereo not given),i,10.9,-5.1*,2.9,i,i
O=C(CSc1nc2ccccc2[nH]1)c1ccc2c(c1)OCO2,i,5.8,-6.14*,·,36.3%*,i
CCOC(=O)c1cc(NC(=O)CNCC(c2ccccc2)N(C)C)cc(C(=O)OCC)c1 (stereo not given),i,24.3,-6.77*,-0.9,33.1%*,2.19*
CCCc1cc(=O)oc2cc(OC(C)C(=O)NC3CC(C)(C)NC(C)(C)C3)ccc12 (stereo not given),i,-0.2,i,1.1,·,·
Cc1cc(C)n(-c2ccc(NC(=O)C3CCCCN3C(=O)c3ccc(C)s3)cc2)n1 (stereo not given),i,-10.2,i,-20.3,·,·
